Data on 17 compounds can be found in ChEMBL document CHEMBL1148170, “Antiplatelet effects and vasorelaxing action of some constituents of Formosan plants” (1993).

Assay [1] concerns Platelet. The assay can be described thus: Inhibition of ADP-induced platelet aggregation in rabbit platelet-rich plasma at 100 ug/mL after 3 mins by turbidimetric method. Type of assay: functional, Oryctolagus cuniculus. Also noted: scale not given: the % may be the effect or the level left. In outline:
(§1)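 Washed rabbit platelets from EDTA-anticoagulated platelet-rich plasma, 4.5 × 10^8/ml in Tyrode's solution with 0.35% BSA. Preincubated with test agent or 0.5% DMSO (final, control) at 37° for 3 min, then ADP (20 μM), arachidonic acid (100 μM), collagen (10 μg/ml) or PAF (2 ng/ml) added. Stirred at 1200 rpm, turbidimetric aggregometry. Percent aggregation as mean ± SEM.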

Assay [2] concerns Aorta. In words: Inhibition of norepinephrine-induced Wistar rat thoracic aorta phasic contraction at 100 ug/mL after 15 mins. Format: functional. In outline: (§2)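 Wistar rat thoracic aorta rings, about 5 mm, in Krebs solution at 37° gassed with 95% O2/5% CO2, under 1 g tension, equilibrated 90 min. Preincubated 15 min with compound or 0.1% DMSO (control), then stimulated with high K+ (80 mM) plus Ca2+ (1.9 mM) or norepinephrine 3 μM (phasic and tonic phases). Expressed as % of control contraction, mean ± SE, n = 3.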

Assay [3] relates to Platelet. The assay can be described thus: Inhibition of arachidonic acid-induced platelet aggregation in rabbit platelet-rich plasma at 100 ug/mL after 3 mins by turbidimetric method. Format: functional, Oryctolagus cuniculus. Also noted: scale not given: the % may be the effect or the level left. In outline:
(§3)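 Preincubated with test agent or 0.5% DMSO (final, control) at 37° for 3 min, then ADP (20 μM), arachidonic acid (100 μM), collagen (10 μg/ml) or PAF (2 ng/ml) added. Stirred at 1200 rpm, turbidimetric aggregometry. Percent aggregation as mean ± SEM.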

For assay [4], the system named is Platelet. The assay can be described thus: Inhibition of collagen-induced platelet aggregation in rabbit platelet-rich plasma at 100 ug/mL after 3 mins by turbidimetric method. Also noted: scale not given: the % may be the effect or the level left. Format: functional, Oryctolagus cuniculus. In outline: as §3
The test system of assay [5] is Platelet. The assay can be described thus: Inhibition of platelet activity factor-induced platelet aggregation in rabbit platelet-rich plasma at 100 ug/mL after 3 mins by turbidimetric method. Format: functional, Oryctolagus cuniculus. Also noted: scale not given: the % may be the effect or the level left. In outline: as §3
Assay [6] relates to Aorta. In words: Inhibition of norepinephrine-induced Wistar rat thoracic aorta tonic contraction at 100 ug/mL after 15 mins. Type of assay: functional. In outline:
as §2

Assay [7] relates to Aorta. In words: Inhibition of K(+)/Ca(2+)-induced Wistar rat thoracic aorta contraction at 100 ug/mL after 15 mins. Type of assay: functional. In outline: as §2
Assay [8] deals with Aorta. The assay can be described thus: Inhibition of norepinephrine-induced Wistar rat thoracic aorta tonic contraction at 50 ug/mL after 15 mins. Format: functional. Further details: scale not given: the % may be the effect or the level left. In outline:
(§4)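 Thoracic aorta rings (~5 mm) from Wistar rats of either sex (250–300 g) held in Krebs solution at 37° under 95% O2/5% CO2. Equilibrated 90 min at 1 g tension, then preincubated 15 min with compound or 0.1% DMSO. Contraction by norepinephrine (3 µM), phasic and tonic components, expressed as % of control contraction, mean ± SE, n = 3.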

Assay [9] has as its system Aorta. The assay can be described thus: Inhibition of norepinephrine-induced Wistar rat thoracic aorta phasic contraction at 20 ug/mL after 15 mins. Type of assay: functional. Further details: scale not given: the % may be the effect or the level left. In outline:
as §4

Assay [10] has as its system Aorta. The assay can be described thus: Inhibition of norepinephrine-induced Wistar rat thoracic aorta tonic contraction at 10 ug/mL after 15 mins. Format: functional. Further details: scale not given: the % may be the effect or the level left. In outline: as §4
Assay [11] concerns Aorta. The assay can be described thus: Inhibition of norepinephrine-induced Wistar rat thoracic aorta phasic contraction at 50 ug/mL after 15 mins. Format: functional. Further details: scale not given: the % may be the effect or the level left. In outline: as §4
Assay [12] relates to Aorta. The assay can be described thus: Inhibition of norepinephrine-induced Wistar rat thoracic aorta tonic contraction at 20 ug/mL after 15 mins. Type of assay: functional. Also noted: scale not given: the % may be the effect or the level left. In outline:
as §4

Assay [13] deals with Aorta. The assay can be described thus: Inhibition of norepinephrine-induced Wistar rat thoracic aorta phasic contraction at 10 ug/mL after 15 mins. Type of assay: functional. Also noted: scale not given: the % may be the effect or the level left. In outline:
as §4

Assay [14] relates to Platelet. In words: Inhibition of arachidonic acid-induced platelet aggregation in rabbit platelet-rich plasma at 25 ug/mL after 3 mins by turbidimetric method. Type of assay: functional, Oryctolagus cuniculus. Further details: scale not given: the % may be the effect or the level left. In outline:
as §1

In assay [15] the test system is Platelet. In words: Inhibition of collagen-induced platelet aggregation in rabbit platelet-rich plasma at 50 ug/mL after 3 mins by turbidimetric method. Type of assay: functional, Oryctolagus cuniculus. Further details: scale not given: the % may be the effect or the level left. In outline:
(§5)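 Washed rabbit platelets from EDTA-anticoagulated platelet-rich plasma, 4.5 × 10^8/ml in Tyrode's solution with 0.35% BSA. Preincubated with compound or 0.5% DMSO (final) at 37° for 3 min, stirred at 1200 rpm. Arachidonic acid (100 µM) or collagen (10 µg/ml) then added. Turbidimetric read-out on a Lumi-aggregometer gives % aggregation as mean ± SEM.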

In assay [16] the test system is Platelet. In words: Inhibition of arachidonic acid-induced platelet aggregation in rabbit platelet-rich plasma at 50 ug/mL after 3 mins by turbidimetric method. Type of assay: functional, Oryctolagus cuniculus. Also noted: scale not given: the % may be the effect or the level left. In outline:
as §5

The subject of assay [17] is Platelet. In words: Inhibition of ADP-induced platelet aggregation in rabbit platelet-rich plasma at 25 ug/mL after 3 mins by turbidimetric method. Format: functional, Oryctolagus cuniculus. Further details: scale not given: the % may be the effect or the level left. In outline: as §1
Assay [18] has as its system Platelet. The assay can be described thus: Inhibition of platelet activity factor-induced platelet aggregation in rabbit platelet-rich plasma at 25 ug/mL after 3 mins by turbidimetric method. Type of assay: functional, Oryctolagus cuniculus. Further details: scale not given: the % may be the effect or the level left. In outline:
as §1

The test system of assay [19] is Platelet. In words: Inhibition of collagen-induced platelet aggregation in rabbit platelet-rich plasma at 25 ug/mL after 3 mins by turbidimetric method. Type of assay: functional, Oryctolagus cuniculus. Further details: scale not given: the % may be the effect or the level left. In outline: as §1
In assay [20] the test system is Platelet. In words: Inhibition of platelet activity factor-induced platelet aggregation in rabbit platelet-rich plasma at 50 ug/mL after 3 mins by turbidimetric method. Format: functional, Oryctolagus cuniculus. Also noted: scale not given: the % may be the effect or the level left. In outline: as §1
For assay [21], the system named is Platelet. In words: Inhibition of ADP-induced platelet aggregation in rabbit platelet-rich plasma at 50 ug/mL after 3 mins by turbidimetric method. Type of assay: functional, Oryctolagus cuniculus. Further details: scale not given: the % may be the effect or the level left. In outline: as §1
Assay [22] deals with Platelet. The assay can be described thus: Inhibition of collagen-induced platelet aggregation in rabbit platelet-rich plasma after 3 mins by turbidimetric method. To be noted: Oryctolagus cuniculus. Format: functional.

Consider `O=c1c(O[C@@H]2O[C@H](CO)[C@H](O)[C@H](O)[C@H]2O)c(-c2ccc(O)c(O)c2)oc2cc(O)cc(O)c12` [HYPEROSIDE], for which the Activity was determined as 71.4% in assay [1], 92.2% in assay [3], 87.3% in assay [4] and 93.8% in [5]. Moreover, the entries for the “Contraction as % of control” value in assay [2] and in assay [7] were 100% and 120.9%, respectively. For the same compound, the “Contraction (% of control)” value in [6] was 98.8%.
Take `COc1ccc2c(c1)c(CC(=O)O)c(C)n2C(=O)c1ccc(Cl)cc1` [INDOMETHACIN]: the Activity in assay [1] is 69.5%; in [3], 0%; in [4], 72.3%; in assay [5], 89.4%.
Regarding `O=c1c(O)c(-c2ccc(O)c(O)c2)oc2cc(O)cc(O)c12` [QUERCETIN], the Activity is given as 0% in assay [8]; 44.9% in assay [9]; 101.9% in [10]; 15% in assay [11]; 29.1% in assay [12]; 105% in assay [13]. For the same compound, the “Contraction as % of control” value in assay [2] was determined as 27%; in assay [7], 13.9%. Moreover, the “Contraction (% of control)” value in assay [6] turned out to be 0%.
As to `Cc1cc(O)c2c(c1)C(=O)c1cc(O)cc(O)c1C2=O` [EMODIN], the Activity in assay [1] is reported as 65.1%; in [14] it was 90.2%; in assay [3], 33.6%; in assay [15], 83.3%; in [16] it was 64.5%; in assay [4], 75.7%. The compound also showed an Activity in [5] of 76.4%.
Turning to `CC(=O)Oc1cc(OC(C)=O)c2c(c1)C(=O)c1cc(C)cc(OC(C)=O)c1C2=O` [EMODIN TRIACETATE], the Activity in [1] came to 72.2%; in assay [3], 82.5%; in assay [4], 89.6%; in [5], 84.5%.
On to `COc1cc(O)c2c(c1)C(=O)c1cc(C)cc(O)c1C2=O` [PHYSCION], for which the Activity in assay [14] came out at 89.6%; in [17], 78.9%; in [18], 80.7%; in assay [19], 86.8%.
For `COc1cc(OC(C)=O)c2c(=O)c(O[C@@H]3O[C@H](CO[C@@H]4O[C@@H](C)[C@H](O[C@@H]5O[C@@H](C)[C@H](OC(C)=O)[C@@H](OC(C)=O)[C@H]5OC(C)=O)[C@@H](OC(C)=O)[C@H]4OC(C)=O)[C@H](OC(C)=O)[C@H](OC(C)=O)[C@H]3OC(C)=O)c(-c3ccc(OC(C)=O)c(OC)c3)oc2c1`, the Activity in assay [3] is on record as 88.8%; in assay [4] it was 87.8%; in [5] it was 90.8%.
For the compound `C[C@@H]1O[C@@H](OC[C@H]2O[C@@H](Oc3c(-c4ccc(O)c(O)c4)oc4cc(O)cc(O)c4c3=O)[C@H](O)[C@@H](O)[C@@H]2O)[C@H](O)[C@H](O)[C@H]1O` [RUTIN], the Activity in assay [1] was 75%; in [3] it was 93.5%; in assay [4] it was 87%; in [5], 91.1%. The “Contraction as % of control” value in assay [2] was found to be 103.8%; in assay [7], 112.9%. In [6], the “Contraction (% of control)” value amounted to 120.6%.
For `CC(=O)Oc1cc(OC(C)=O)c2c(=O)c(OC(C)=O)c(-c3ccc(O[C@@H]4O[C@H](CO[C@@H]5O[C@@H](C)[C@H](OC(C)=O)[C@@H](OC(C)=O)[C@H]5O[C@@H]5O[C@@H](C)[C@H](OC(C)=O)[C@@H](OC(C)=O)[C@H]5OC(C)=O)[C@H](OC(C)=O)[C@H](OC(C)=O)[C@H]4OC(C)=O)cc3)oc2c1` [RHAMNUSTRIOSIDE UNDECAAACETATE], the Activity worked out at 88.5% in assay [3], 86.5% in [4] and 89.9% in assay [5].
In the case of `CC(=O)Oc1cc(OC(C)=O)c2c(=O)c(OC(C)=O)c(-c3ccc(OC(C)=O)c(OC(C)=O)c3)oc2c1`, the Activity in assay [3] is 2.4%; in assay [4], 17.4%; in assay [5] it was 89.2%.
As to `O=c1c(O[C@@H]2O[C@H](CO[C@@H]3OC[C@H](O)[C@H](O)[C@H]3O)[C@H](O)[C@H](O)[C@H]2O)c(-c2ccc(O)c(O)c2)oc2cc(O)cc(O)c12`, the “Contraction as % of control” value in assay [2] and in [7] was 100% in each case. In addition, the “Contraction (% of control)” value in [6] is on record as 108.4%.
Take `Cc1cc(O)c2c(c1)C(=O)c1cccc(O)c1C2=O` [CHRYSOPHANOL]: the Activity was determined as 88.3% in assay [20], 85.4% in [15], 90.6% in [16] and 82.6% in [21].
In the case of `CC(=O)Oc1cc(OC(C)=O)c2c(=O)c(O[C@@H]3O[C@H](CO[C@@H]4O[C@@H](C)[C@H](OC(C)=O)[C@@H](OC(C)=O)[C@H]4OC(C)=O)[C@@H](OC(C)=O)[C@H](OC(C)=O)[C@H]3OC(C)=O)c(-c3ccc(OC(C)=O)c(OC(C)=O)c3)oc2c1` [RUTIN DECAACETATE], the Activity in [1] worked out at 72.4%; in [3], 25.9%; in assay [4], 27.3%; in assay [5], 88.7%.
Take `COc1cc(OC(C)=O)c2c(c1)C(=O)c1cc(C)cc(OC(C)=O)c1C2=O` [PHYSCION DIACETATE]: the Activity is recorded as 90.3% in assay [14], 76.5% in assay [17], 93.9% in assay [18] and 89.4% in [19].
With `COc1cc(OC(C)=O)c2c(=O)c(OC(C)=O)c(-c3ccc(OC(C)=O)c(OC)c3)oc2c1` [RHAMNAZIN TRIACETATE], the Activity in assay [3] is 10%; in assay [4], 14.3%; in [22] it was “Dose-dependent effect”; in assay [5] it was 84.5%.
Take `CC(=O)Oc1cc(OC(C)=O)c2c(=O)c(O[C@@H]3O[C@H](CO[C@@H]4OC[C@H](OC(C)=O)[C@H](OC(C)=O)[C@H]4OC(C)=O)[C@H](OC(C)=O)[C@H](OC(C)=O)[C@H]3OC(C)=O)c(-c3ccc(OC(C)=O)c(OC(C)=O)c3)oc2c1`: the Activity in [3] is 78.3%; in [4], 38.5%; in [5], 87.7%.
For `COc1cc(OC(C)=O)c2c(=O)c(OC(C)=O)c(-c3ccc(OC(C)=O)c(OC(C)=O)c3)oc2c1` [RHAMNETIN TETRAACETATE], the Activity was 2.6% in [3], 0% in assay [4], “Dose-dependent effect” in [22] and 0% in assay [5].
